Drawing on ChEMBL document CHEMBL1148817, “Synthesis and radioligand binding studies of bis-isoquinolinium derivatives as small conductance Ca(2+)-activated K(+) channel blockers” (J Med Chem, 2007), this text covers Ki, Activity and IC50 for 19 compounds.

Assay [1] addresses T1, Small conductance calcium-activated potassium channel (Rattus norvegicus, UniProt P70604+P70606+P70605). As to the kind of experiment: Displacement of [125I]apamin from SK channel in Wistar rat cortex. The method, boiled down: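 Rat cortex synaptosomes (0.2 mg protein/mL) incubated 1 h at 0 °C with 10 pM 125I-apamin and eight drug concentrations (10-4.5 to 10^-8 M) in 10 mM Tris-HCl pH 7.5, 5.4 mM KCl, 0.1% BSA. Nonspecific binding defined with 0.1 µM unlabeled apamin. Filtration on PEI-coated GF/C filters, scintillation counting, curve fitting.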

Assay [2] concerns the target Small conductance calcium-activated potassium channel (Rattus norvegicus) (UniProt P70604+P70606+P70605). As to the kind of experiment: Displacement of [125I]apamin from SK channel in Wistar rat cortex at 10 uM. (Loss of bound radioactivity is the signal in a displacement assay; it reports binding, not function.)
Assay [3] concerns the target T1, Small conductance calcium-activated potassium channel. Description: Blockade of SK channel in Wistar rat brain assessed as inhibition of apamin-sensitive after-hyperpolarisation. The method, boiled down:
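Apamin-sensitive AHP area (mV s) measured as percent reduction, normalized to block by 300 nM apamin; four sweeps averaged. IC50 from Hill equation fit; mean ± SD, n = 3.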

A value given as a limit tells only on which side of the number the result lay.

By Ki is commonly meant a dissociation constant, usually derived from enzyme kinetics or from competition with a known ligand. As a reminder, the IC50 is the concentration that inhibits the measured activity by half.

Regarding `Cc1cc(N)c2ccccc2[n+]1CCCCCCCCCC[n+]1c(C)cc(N)c2ccccc21.[Cl-].[Cl-]` [DEQUALINIUM CHLORIDE], the inhibition constant (Ki) in assay [1] stood at 221 nM. The Activity in assay [2] is greater than 58%.
The corresponding values for `COc1cc2cc[n+](C)c(Cc3cccc(Cc4c5cc(OC)c(OC)cc5cc[n+]4C)c3)c2cc1OC.[I-].[I-]` are 106 nM and greater than 58%.
Regarding `COc1cc2cc[n+](C)c(Cc3ccccc3Cc3c4c(OC)c(OC)c(OC)cc4cc[n+]3C)c2c(OC)c1OC.[I-].[I-]`, the 50% inhibitory concentration (IC50) in assay [3] was 4.1 µM. Besides, the Ki in assay [1] was 35 nM. For the same compound, the Activity in assay [2] was greater than 58%.
As to `COc1cc2cc[n+](C)c(Cc3ccc(Cc4c5cc(OC)c(OC)cc5cc[n+]4C)cc3)c2cc1OC.[I-].[I-]`, in assay [1], the Ki came out at 163 nM. In assay [2], the Activity was greater than 58%.
With `COc1cc2cc[n+](C)c(Cc3ccccc3Cc3c4cc(OC)c(OC)cc4cc[n+]3C)c2cc1OC.[I-].[I-]`, the IC50 in assay [3] stood at 3.8 µM. Besides, the Ki in assay [1] was 33 nM. The Activity in assay [2] was greater than 58%.
As for `COc1cc2cc[n+](C)c(CCCc3c4cc(OC)c(OC)cc4cc[n+]3C)c2cc1OC.[I-].[I-]`, the Ki in assay [1] stood at 196 nM. The Activity in assay [2] is greater than 58%.
The corresponding values for `COc1cc2cc[n+](C)c(CCCc3c4c(OC)c(OC)c(OC)cc4cc[n+]3C)c2c(OC)c1OC.[I-].[I-]` are 90 nM and greater than 58%.
The corresponding values for `C[n+]1ccc2ccccc2c1Cc1ccccc1Cc1c2ccccc2cc[n+]1C.[I-].[I-]` are 438 nM and greater than 58%.
The corresponding values for `COc1cc2cc[n+](C)c(CCCCc3c4cc(OC)c(OC)cc4cc[n+]3C)c2cc1OC.[I-].[I-]` are 164 nM and greater than 58%.
On to `C[n+]1ccc2ccccc2c1Cc1cccc(Cc2c3ccccc3cc[n+]2C)c1.[I-].[I-]`, for which the Ki in assay [1] came to 132 nM. Further, in assay [2], the Activity was greater than 58%.
Consider `C[n+]1ccc2ccccc2c1CCCCc1c2ccccc2cc[n+]1C.[I-].[I-]`, for which, in assay [1], the Ki worked out at 1962 nM. The Activity in assay [2] was greater than 58%.
The corresponding values for `COc1cc2cc[n+](C)c(Cc3ccc(Cc4c5c(OC)c(OC)c(OC)cc5cc[n+]4C)cc3)c2c(OC)c1OC.[I-].[I-]` are 280 nM and greater than 58%.
The corresponding values for `C[n+]1ccc2ccccc2c1Cc1ccc(Cc2c3ccccc3cc[n+]2C)cc1.[I-].[I-]` are 1103 nM and greater than 58%.
Consider `COc1ccc(C[C@H]2c3cc(OC)c(OC)cc3CC[N+]2(C)C)cc1OC.[I-]` [LAUDANOSINE METHIODIDE], for which the IC50 in assay [3] turned out to be 15 µM. Besides, the Activity in assay [2] was greater than 58%.
Turning to `COc1cc2cc[n+](C)c(CCCCCc3c4cc(OC)c(OC)cc4cc[n+]3C)c2cc1OC.[I-].[I-]`, the Ki in assay [1] was 150 nM. For the same compound, the Activity in assay [2] was greater than 58%.
The corresponding values for `C[n+]1ccc2ccccc2c1CCCc1c2ccccc2cc[n+]1C.[I-].[I-]` are 1687 nM and greater than 58%.
The corresponding values for `C[n+]1ccc2ccccc2c1CCCCCc1c2ccccc2cc[n+]1C.[I-].[I-]` are 1465 nM and greater than 58%.
On to `COc1cc2cc[n+](C)c(Cc3cccc(Cc4c5c(OC)c(OC)c(OC)cc5cc[n+]4C)c3)c2c(OC)c1OC.[I-].[I-]`, for which, in assay [3], the IC50 was determined as 2.4 µM. Moreover, in assay [1], the Ki came to 23 nM. In addition, the Activity in assay [2] is greater than 58%.
For `COc1cc2cc[n+](C)c(CCCCc3c4c(OC)c(OC)c(OC)cc4cc[n+]3C)c2c(OC)c1OC.[I-].[I-]`, the IC50 in assay [3] was 4.4 µM. Moreover, the Ki in assay [1] is on record as 42 nM. The Activity in assay [2] is greater than 58%.
